What is called pIC50 is −log10 of the IC50, conventionally taken in molar units. High values mean a low IC50, low ones a high IC50.

pIC50: −log10 of the molar value. Non-standard residues stand in square brackets, D forms with d. Residues, ends and D or L forms follow the SMILES beside them. *: point of attachment. NH(2-Me-nonan-4R-yl) = CCCCC[C@H](CC(C)C)N*; NHCH(iBu)2 = CC(C)CC(CC(C)C)N*; X1 = CC(C)CCOC[C@H](CC(C)C)N*; X11 = CCCCC[C@@H](CC(C)C)N*; Leu(ol) = CC(C)C[C@H](N)CO; X4 = CCCCCC[C@H](CC(C)C)N*; X12 = CCCC[C@H](CC(C)C)N*; X8 = CCCC[C@@H](CC(C)C)N*; X9 = CCC[C@@H](CC(C)C)N*; X3 = COC[C@H](CC(C)C)N*; X6 = CCC[C@H](CC(C)C)N*; Piv = CC(C)(C)C(=O)*; X2 = CCCCC(CCCC)N*; X7 = CCCC(CCC)N* Some results are limits rather than exact numbers.

Chain of Gastrin-releasing peptide receptor (P21729 whole entry): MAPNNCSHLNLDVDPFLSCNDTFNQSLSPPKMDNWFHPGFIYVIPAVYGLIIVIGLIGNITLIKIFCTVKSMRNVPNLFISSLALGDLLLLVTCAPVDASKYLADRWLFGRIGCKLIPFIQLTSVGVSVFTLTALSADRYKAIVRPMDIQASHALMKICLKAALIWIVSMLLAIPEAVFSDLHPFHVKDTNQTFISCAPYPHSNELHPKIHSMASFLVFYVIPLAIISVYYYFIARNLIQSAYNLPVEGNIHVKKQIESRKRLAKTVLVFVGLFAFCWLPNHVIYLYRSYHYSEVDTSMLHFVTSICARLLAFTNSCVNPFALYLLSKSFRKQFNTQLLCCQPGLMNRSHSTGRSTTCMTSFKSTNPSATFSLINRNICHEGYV

Target in the first assay: not listed separately
In words: Compound was evaluated for mitogenic inhibition against Swiss 3T3 murine fibroblast cells.
Molecule `CCCCC(CCCC)NC(=O)[C@H](Cc1cnc[nH]1)NC(=O)CNC(=O)[C@@H](NC(=O)[C@H](C)NC(=O)[C@H](Cc1c[nH]c2ccccc12)NC(=O)[C@H](Cc1cnc[nH]1)NC(C)=O)C(C)C` [2-{2-[2-[2-Acetylamino-3-(3H-imidazol-4-yl)-propionylamino]-3-(1H-indol-3-yl)-propionylamino]-propionylamino}-N-{[1-(1-butyl-pentylcarbamoyl)-2-(3H-imidazol-4-yl)-ethylcarbamoyl]-methyl}-3-methyl-butyramide] (Ac-HWAVGH-X2) showed a pIC50 of 7.96.

Molecule `CC(=O)N[C@@H](Cc1cnc[nH]1)C(=O)N[C@@H](Cc1c[nH]c2ccccc12)C(=O)N[C@@H](C)C(=O)N[C@H](C(=O)NCC(=O)N[C@@H](Cc1cnc[nH]1)C(=O)NC(CC(C)C)CC(C)C)C(C)C` [2-{2-[2-[2-Acetylamino-3-(3H-imidazol-4-yl)-propionylamino]-3-(1H-indol-3-yl)-propionylamino]-propionylamino}-N-{[2-(3H-imidazol-4-yl)-1-(1-isobutyl-3-methyl-butylcarbamoyl)-ethylcarbamoyl]-methyl}-3-methyl-butyramide] (Ac-HWAVGH-{NHCH(iBu)2}) showed a pIC50 of 8.10.

With `CCCC[C@H](CC(C)C)NC(=O)[C@H](Cc1cnc[nH]1)NC(=O)CNC(=O)[C@@H](NC(=O)[C@H](C)NC(=O)[C@H](Cc1c[nH]c2ccccc12)NC(=O)[C@H](Cc1cnc[nH]1)NC(C)=O)C(C)C` [2-{2-[2-[2-Acetylamino-3-(3H-imidazol-4-yl)-propionylamino]-3-(1H-indol-3-yl)-propionylamino]-propionylamino}-N-{[2-(3H-imidazol-4-yl)-1-(1-isobutyl-pentylcarbamoyl)-ethylcarbamoyl]-methyl}-3-methyl-butyramide] (Ac-HWAVGH-X12), the pIC50 is 8.52.

Target in the next assay: not listed separately
The description is as above. The source holds these as a separate data set.
`CCOC(=O)[C@H](CC(C)C)NC(=O)[C@H](Cc1c[nH]cn1)NC(=O)CNC(=O)[C@@H](NC(=O)[C@H](C)NC(=O)[C@H](Cc1c[nH]c2ccccc12)NC(=O)[C@H](Cc1c[nH]cn1)NC(C)=O)C(C)C` [2-[2-[2-(2-{2-[2-[2-Acetylamino-3-(3H-imidazol-4-yl)-propionylamino]-3-(1H-indol-3-yl)-propionylamino]-propionylamino}-3-methyl-butyrylamino)-acetylamino]-3-(3H-imidazol-4-yl)-propionylamino]-4-methyl-pentanoic acid ethyl ester] (Ac-HWAVGHL-OEt) had a pIC50 of 7.70.

In turn, `CCCCC[C@H](CC(C)C)NC(=O)[C@H](Cc1cnc[nH]1)NC(=O)CNC(=O)[C@@H](NC(=O)[C@H](C)NC(=O)[C@H](Cc1c[nH]c2ccccc12)NC(=O)[C@H](Cc1cnc[nH]1)NC(=O)C(C)(C)C)C(C)C` [2-{2-[2-[2-(2,2-Dimethyl-propionylamino)-3-(3H-imidazol-4-yl)-propionylamino]-3-(1H-indol-3-yl)-propionylamino]-propionylamino}-N-{[2-(3H-imidazol-4-yl)-1-(1-isobutyl-hexylcarbamoyl)-ethylcarbamoyl]-methyl}-3-methyl-butyramide] (Piv-HWAVGH-{NH(2-Me-nonan-4R-yl)}) had a pIC50 of 9.22.

`CCOC[C@H](CC(C)C)NC(=O)[C@H](Cc1c[nH]cn1)NC(=O)[C@H](C)NC(=O)[C@@H](NC(=O)[C@H](C)NC(=O)[C@H](Cc1c[nH]c2ccccc12)NC(=O)[C@H](Cc1c[nH]cn1)NC(C)=O)C(C)C` [2-{2-[2-[2-Acetylamino-3-(3H-imidazol-4-yl)-propionylamino]-3-(1H-indol-3-yl)-propionylamino]-propionylamino}-N-{1-[1-(1-ethoxymethyl-3-methyl-butylcarbamoyl)-2-(3H-imidazol-4-yl)-ethylcarbamoyl]-ethyl}-3-methyl-butyramide] showed a pIC50 of less than 6.52.

Molecule `CC(=O)N[C@@H](Cc1c[nH]cn1)C(=O)N[C@@H](Cc1c[nH]c2ccccc12)C(=O)N[C@@H](C)C(=O)N[C@H](C(=O)NCC(=O)N[C@@H](Cc1c[nH]cn1)C(=O)N[C@H](CO)CC(C)C)C(C)C` [2-{2-[2-[2-Acetylamino-3-(3H-imidazol-4-yl)-propionylamino]-3-(1H-indol-3-yl)-propionylamino]-propionylamino}-N-{[1-(1-hydroxymethyl-3-methyl-butylcarbamoyl)-2-(3H-imidazol-4-yl)-ethylcarbamoyl]-methyl}-3-methyl-butyramide] (Ac-HWAVGH[Leu(ol)]) gave a pIC50 of 6.52.

`CCCCCC[C@H](CC(C)C)NC(=O)[C@H](Cc1cnc[nH]1)NC(=O)CNC(=O)[C@@H](NC(=O)[C@H](C)NC(=O)[C@H](Cc1c[nH]c2ccccc12)NC(=O)[C@H](Cc1cnc[nH]1)NC(C)=O)C(C)C` [2-{2-[2-[2-Acetylamino-3-(3H-imidazol-4-yl)-propionylamino]-3-(1H-indol-3-yl)-propionylamino]-propionylamino}-N-{[2-(3H-imidazol-4-yl)-1-(1-isobutyl-heptylcarbamoyl)-ethylcarbamoyl]-methyl}-3-methyl-butyramide] (Ac-HWAVGH-X4) gave a pIC50 of 8.15.

`CCCCC[C@@H](CC(C)C)NC(=O)[C@H](Cc1cnc[nH]1)NC(=O)CNC(=O)[C@@H](NC(=O)[C@H](C)NC(=O)[C@H](Cc1c[nH]c2ccccc12)NC(=O)[C@H](Cc1cnc[nH]1)NC(C)=O)C(C)C` [2-{2-[2-[2-Acetylamino-3-(3H-imidazol-4-yl)-propionylamino]-3-(1H-indol-3-yl)-propionylamino]-propionylamino}-N-{[2-(3H-imidazol-4-yl)-1-(1-isobutyl-hexylcarbamoyl)-ethylcarbamoyl]-methyl}-3-methyl-butyramide] (Ac-HWAVGH-X11) showed a pIC50 of 7.66.

Turning to `CCCCC[C@H](CC(C)C)NC(=O)[C@H](Cc1cnc[nH]1)NC(=O)CNC(=O)[C@@H](NC(=O)[C@H](C)NC(=O)[C@H](Cc1c[nH]c2ccccc12)NC(=O)[C@H](Cc1cnc[nH]1)NC(C)=O)C(C)C` [2-{2-[2-[2-Acetylamino-3-(3H-imidazol-4-yl)-propionylamino]-3-(1H-indol-3-yl)-propionylamino]-propionylamino}-N-{[2-(3H-imidazol-4-yl)-1-(1-isobutyl-hexylcarbamoyl)-ethylcarbamoyl]-methyl}-3-methyl-butyramide] (Ac-HWAVGH-{NH(2-Me-nonan-4R-yl)}), the pIC50 was 8.40.

`CCCC[C@@H](CC(C)C)NC(=O)[C@H](Cc1c[nH]cn1)NC(=O)CNC(=O)[C@@H](NC(=O)[C@H](C)NC(=O)[C@H](Cc1c[nH]c2ccccc12)NC(=O)[C@H](Cc1c[nH]cn1)NC(C)=O)C(C)C` [2-{2-[2-[2-Acetylamino-3-(3H-imidazol-4-yl)-propionylamino]-3-(1H-indol-3-yl)-propionylamino]-propionylamino}-N-{[2-(3H-imidazol-4-yl)-1-(1-isobutyl-pentylcarbamoyl)-ethylcarbamoyl]-methyl}-3-methyl-butyramide] (Ac-HWAVGH-X8) gave a pIC50 of 8.22.

`COC[C@H](CC(C)C)NC(=O)[C@H](Cc1c[nH]cn1)NC(=O)CNC(=O)[C@@H](NC(=O)[C@H](C)NC(=O)[C@H](Cc1c[nH]c2ccccc12)NC(=O)[C@H](Cc1c[nH]cn1)NC(C)=O)C(C)C` [2-{2-[2-[2-Acetylamino-3-(3H-imidazol-4-yl)-propionylamino]-3-(1H-indol-3-yl)-propionylamino]-propionylamino}-N-{[2-(3H-imidazol-4-yl)-1-(1-methoxymethyl-3-methyl-butylcarbamoyl)-ethylcarbamoyl]-methyl}-3-methyl-butyramide] (Ac-HWAVGH-X3) showed a pIC50 of 7.04.

As to `CCCC(CCC)NC(=O)[C@H](Cc1cnc[nH]1)NC(=O)CNC(=O)[C@@H](NC(=O)[C@H](C)NC(=O)[C@H](Cc1c[nH]c2ccccc12)NC(=O)[C@H](Cc1cnc[nH]1)NC(C)=O)C(C)C` [2-{2-[2-[2-Acetylamino-3-(3H-imidazol-4-yl)-propionylamino]-3-(1H-indol-3-yl)-propionylamino]-propionylamino}-N-{[2-(3H-imidazol-4-yl)-1-(1-propyl-butylcarbamoyl)-ethylcarbamoyl]-methyl}-3-methyl-butyramide] (Ac-HWAVGH-X7), the pIC50 was 7.10.

As to `CCC[C@H](CC(C)C)NC(=O)[C@H](Cc1cnc[nH]1)NC(=O)CNC(=O)[C@@H](NC(=O)[C@H](C)NC(=O)[C@H](Cc1c[nH]c2ccccc12)NC(=O)[C@H](Cc1cnc[nH]1)NC(C)=O)C(C)C` [2-{2-[2-[2-Acetylamino-3-(3H-imidazol-4-yl)-propionylamino]-3-(1H-indol-3-yl)-propionylamino]-propionylamino}-N-{[2-(3H-imidazol-4-yl)-1-(3-methyl-1-propyl-butylcarbamoyl)-ethylcarbamoyl]-methyl}-3-methyl-butyramide] (Ac-HWAVGH-X6), the pIC50 was 8.00.

For `CCC[C@@H](CC(C)C)NC(=O)[C@H](Cc1cnc[nH]1)NC(=O)CNC(=O)[C@@H](NC(=O)[C@H](C)NC(=O)[C@H](Cc1c[nH]c2ccccc12)NC(=O)[C@H](Cc1cnc[nH]1)NC(C)=O)C(C)C` [2-{2-[2-[2-Acetylamino-3-(3H-imidazol-4-yl)-propionylamino]-3-(1H-indol-3-yl)-propionylamino]-propionylamino}-N-{[2-(3H-imidazol-4-yl)-1-(3-methyl-1-propyl-butylcarbamoyl)-ethylcarbamoyl]-methyl}-3-methyl-butyramide] (Ac-HWAVGH-X9), the pIC50 is 7.46.

The next assay concerns the target Gastrin-releasing peptide receptor (Mus musculus, UniProt P21729). The assay is described as follows: Compound was evaluated for mitogenic inhibition against Swiss 3T3 murine fibroblast cells. In outline: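 Swiss 3T3 monolayers grown to confluence, then serum-starved in serum-free DMEM for 48 h. Antagonist added together with 3 nM N-acetyl-GRP-20-27 amide and 23 nM [3H]thymidine. After a further 48 h, cells detached with trypsin/5 mM EDTA and filter-harvested; [3H]thymidine uptake measured. IC50 is the mean of at least two independent experiments.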
On to `CC(=O)N[C@@H](Cc1c[nH]cn1)C(=O)N[C@@H](Cc1c[nH]c2ccccc12)C(=O)N[C@@H](C)C(=O)N[C@H](C(=O)NCC(=O)N[C@@H](Cc1c[nH]cn1)C(=O)N[C@H](COCCC(C)C)CC(C)C)C(C)C` [2-{2-[2-[2-Acetylamino-3-(3H-imidazol-4-yl)-propionylamino]-3-(1H-indol-3-yl)-propionylamino]-propionylamino}-N-({2-(3H-imidazol-4-yl)-1-[3-methyl-1-(3-methyl-butoxymethyl)-butylcarbamoyl]-ethylcarbamoyl}-methyl)-3-methyl-butyramide] (Ac-HWAVGH-X1), for which the pIC50 is 7.49.

For the origin of these results see BindingDB's records for doi:10.1021/jm00111a027 (Merck Sharp & Dohme Research Laboratories, 1991).
